Assay results from ChEMBL document CHEMBL3227971, “Synthesis and antibacterial activity of 2-oxocephalosporins” (1979).
≈ marks a conversion by molar mass, not a printed value.

How the values were obtained:
Type in all cases: functional
Enterococcus faecalis = experiment: Antimicrobial activity against Streptococcus faecalis 20688 by two fold serial dilution technique
Summary of the method: (§1)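 MIC determined by twofold serial broth dilution in nutrient broth, reported in μg/mL.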

Streptococcus pneumoniae = experiment: Antimicrobial activity against Streptococcus pneumoniae 1985 by two fold serial dilution technique; summary of the method: as §1
Streptococcus pyogenes = experiment: Antimicrobial activity against Streptococcus pyogenes 9604 by two fold serial dilution technique; summary of the method: as §1
Staphylococcus aureus [1] = experiment: Antimicrobial activity against Staphylococcus aureus 9537 by two fold serial dilution technique; summary of the method: as §1
Staphylococcus aureus [2] = experiment: Antimicrobial activity against Staphylococcus aureus 9537 by two fold serial dilution technique in presence of 50% serum
Staphylococcus aureus [3] = experiment: Antimicrobial activity against penicillin-resistant Staphylococcus aureus 9606 by two fold serial dilution technique
Summary of the method: (§2)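 MIC determined by twofold serial dilution in nutrient broth; values reported in μg/mL.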

Staphylococcus aureus [4] = experiment: Antimicrobial activity against methicillin-resistant Staphylococcus aureus 15097 by two fold serial dilution technique; summary of the method: as §2
Proteus mirabilis [5] = experiment: Antimicrobial activity against Proteus mirabilis 9900 by two fold serial dilution technique; summary of the method: as §1
Proteus mirabilis [6] = experiment: Antimicrobial activity against Proteus mirabilis 9716 by two fold serial dilution technique; summary of the method: as §1
Providencia rettgeri = experiment: Antimicrobial activity against Providencia rettgeri 21205 by two fold serial dilution technique; summary of the method: as §1
Klebsiella pneumoniae [7] = experiment: Antimicrobial activity against Klebsiella pneumoniae 20468 by two fold serial dilution technique; summary of the method: as §1
Morganella morganii = experiment: Antimicrobial activity against Proteus morganii 15153 by two fold serial dilution technique; summary of the method: as §1
Serratia marcescens = experiment: Antimicrobial activity against Serratia marcescens 20019 by two fold serial dilution technique; summary of the method: as §1
Enterobacter cloacae [8] = experiment: Antimicrobial activity against Enterobacter cloacae 9659 by two fold serial dilution technique; summary of the method: as §1
Enterobacter cloacae [9] = experiment: Antimicrobial activity against Enterobacter cloacae 9656 by two fold serial dilution technique; summary of the method: as §1
Pseudomonas aeruginosa = experiment: Antimicrobial activity against Pseudomonas aeruginosa 9843 by two fold serial dilution technique; summary of the method: as §1
Escherichia coli [10] = experiment: Antimicrobial activity against Escherichia coli 15119 by two fold serial dilution technique; summary of the method: as §1
Escherichia coli [11] = experiment: Antimicrobial activity against Escherichia coli 20341 by two fold serial dilution technique; summary of the method: as §1
Klebsiella pneumoniae [12] = experiment: Antimicrobial activity against Klebsiella pneumoniae 15130 by two fold serial dilution technique; summary of the method: as §1

| Structure (SMILES) | MIC (Enterococcus faecalis) | MIC (Streptococcus pneumoniae) | MIC (Streptococcus pyogenes) | MIC (Staphylococcus aureus [1]) | MIC (Staphylococcus aureus [2]) | MIC (Staphylococcus aureus [3]) | MIC (Staphylococcus aureus [4]) | MIC (Proteus mirabilis [5]) | MIC (Proteus mirabilis [6]) | MIC (Providencia rettgeri) | MIC (Klebsiella pneumoniae [7]) | MIC (Morganella morganii) | MIC (Serratia marcescens) | MIC (Enterobacter cloacae [8]) | MIC (Enterobacter cloacae [9]) | MIC (Pseudomonas aeruginosa) | MIC (Escherichia coli [10]) | MIC (Escherichia coli [11]) | MIC (Klebsiella pneumoniae [12]) |
| --- | --- | --- | --- | --- | --- | --- | --- | --- | --- | --- | --- | --- | --- | --- | --- | --- | --- | --- | --- |
| CC(=O)OCC1=C(C(=O)O)N2C(=O)[C@@H](NC(=O)Cc3cccs3)[C@H]2SC1=O | 125 µg/mL (≈ 305 µM) | 1 µg/mL (≈ 2.44 µM) | 1 µg/mL (≈ 2.44 µM) | 4 µg/mL (≈ 9.75 µM) | 63 µg/mL | 16 µg/mL (≈ 39 µM) | > 125 µg/mL | 32 µg/mL (≈ 78 µM) | 63 µg/mL (≈ 153 µM) | > 125 µg/mL | > 125 µg/mL | > 125 µg/mL | > 125 µg/mL | > 125 µg/mL | > 125 µg/mL | > 125 µg/mL | > 125 µg/mL | > 125 µg/mL | > 125 µg/mL |
| CC1=C(C(=O)O)N2C(=O)[C@@H](NC(=O)Cc3cccs3)[C@H]2SC1=O | 63 µg/mL (≈ 179 µM) | 63 µg/mL (≈ 179 µM) | 125 µg/mL (≈ 355 µM) | 8 µg/mL (≈ 22.7 µM) | > 63 µg/mL | > 125 µg/mL | > 125 µg/mL | 63 µg/mL (≈ 179 µM) | 63 µg/mL (≈ 179 µM) | > 125 µg/mL | > 125 µg/mL | > 125 µg/mL | > 125 µg/mL | > 125 µg/mL | > 125 µg/mL | > 125 µg/mL | > 125 µg/mL | > 125 µg/mL | > 125 µg/mL |
| CC1=C(C(=O)O)N2C(=O)[C@@H](NC(=O)COc3ccccc3)[C@H]2SC1=O | 63 µg/mL (≈ 174 µM) | 32 µg/mL (≈ 88.3 µM) | 32 µg/mL (≈ 88.3 µM) | 8 µg/mL (≈ 22.1 µM) | > 63 µg/mL | 125 µg/mL (≈ 345 µM) | > 125 µg/mL | 125 µg/mL (≈ 345 µM) | 125 µg/mL (≈ 345 µM) | > 125 µg/mL | > 125 µg/mL | > 125 µg/mL | > 125 µg/mL | > 125 µg/mL | > 125 µg/mL | > 125 µg/mL | > 125 µg/mL | > 125 µg/mL | > 125 µg/mL |
| CC1=C(C(=O)O)N2C(=O)[C@@H](N)[C@H]2SC1=O.Cc1ccc(S(=O)(=O)O)cc1 | 32 µg/mL | 63 µg/mL | 125 µg/mL | 32 µg/mL | > 63 µg/mL | > 125 µg/mL | 125 µg/mL | > 125 µg/mL | 125 µg/mL | 125 µg/mL | > 125 µg/mL | > 125 µg/mL | > 125 µg/mL | > 125 µg/mL | > 125 µg/mL | > 125 µg/mL | > 125 µg/mL | > 125 µg/mL | > 125 µg/mL |
| CC(=O)OCC1=C(C(=O)O)N2C(=O)[C@@H](NC(=O)Cc3cccs3)[C@H]2SC1 [CEPHALOTHIN] | 32 µg/mL (≈ 80.7 µM) | 0.06 µg/mL (≈ 0.151 µM) | 0.13 µg/mL (≈ 0.328 µM) | 0.13 µg/mL (≈ 0.328 µM) | 8 µg/mL | 0.5 µg/mL (≈ 1.26 µM) | 32 µg/mL (≈ 80.7 µM) | 1 µg/mL (≈ 2.52 µM) | 2 µg/mL (≈ 5.04 µM) | 63 µg/mL (≈ 159 µM) | > 125 µg/mL | > 125 µg/mL | > 125 µg/mL | > 125 µg/mL | > 125 µg/mL | > 125 µg/mL | 16 µg/mL (≈ 40.4 µM) | 16 µg/mL (≈ 40.4 µM) | 16 µg/mL (≈ 40.4 µM) |
